Assay results collected from several papers.
Values after ≈ are worked out from the molar mass of the structure shown.

| Structure (SMILES) | organism | assay | test system | conditions | measurement | value |
| --- | --- | --- | --- | --- | --- | --- |
| O=C(Nc1c[nH]nc1-c1nc2ccc(CN3CCOCC3)cc2[nH]1)NC1CC1 | Staphylococcus aureus | microbial growth | NCTC8325 | – | MIC | > 30 µM |
| O=C1NC(=S)N/C1=C\c1ccc(-c2ccc(N(c3ccccc3)c3ccccc3)cc2)cc1 | Micrococcus luteus | microbial killing, broth dilution | ATCC10240 | – | MBC | > 1000 µg/mL |
| O=C1C=C(OCc2cn(-c3ccc(F)cc3)nn2)C(=O)c2ccccc21 | Escherichia coli | microbial growth, broth dilution | ATCC25922 | – | IC50 | 165 µg/mL (≈ 472 µM) |
| COc1ccc(S(=O)(=O)N(C(C)=O)c2ccccc2/C=C/c2cc[n+]([O-])cc2)cc1 | Staphylococcus aureus | microbial growth | NCTC8325 | – | MIC | > 30 µM |
| O=C1NC(=S)S/C1=C\c1c2ccccc2c(-c2ccc(N(c3ccccc3)c3ccccc3)cc2)c2ccccc12 | Micrococcus luteus | microbial killing, broth dilution | ATCC10240 | – | MBC | > 1000 µg/mL |
| Cc1ccc(C(C)C)cc1OS(=O)(=O)c1cccs1 | Escherichia coli | microbial growth, broth dilution | ATCC25922 | – | IC50 | 149 µg/mL (≈ 503 µM) |
| CN(C)C1CCN(C(=O)c2ccc(NC(=O)Nc3ccc(-c4nc(N5CCOCC5)nc(N5CCOCC5)n4)cc3)cc2)CC1 | Staphylococcus aureus | microbial growth | NCTC8325 | – | MIC | > 30 µM |
| COc1ccc2nc(-n3nc(CC(C)C)c4c3-c3ccccc3C4=O)sc2c1 | Staphylococcus aureus | microbial growth, well diffusion | NCIM5021 | 250 µg/mL | inhibition zone | 12 mm |
| CNC(=O)c1cc(COc2nnc(Nc3ccc(Cl)cc3)c3ccoc23)ccn1 | Staphylococcus aureus | microbial growth | NCTC8325 | – | MIC | > 30 µM |
| O=C(O)CN1C(=O)/C(=C/c2c3ccccc3c(-c3ccc(N(c4ccccc4)c4ccccc4)cc3)c3ccccc23)NC1=S | Micrococcus luteus | microbial killing, broth dilution | ATCC10240 | – | MBC | > 1000 µg/mL |
| CC[C@@H]1C(=O)N(C)c2cnc(Nc3ccc(C(=O)N[C@H]4CC[C@H](N5CCN(CC6CC6)CC5)CC4)cc3OC)nc2N1C(C)C | Staphylococcus aureus | microbial growth | NCTC8325 | – | MIC | > 30 µM |
| Cc1ccc2nc(-n3nc(C(C)C)c4c3-c3ccccc3C4=O)sc2c1 | Staphylococcus aureus | microbial growth, well diffusion | NCIM5021 | 125 µg/mL | inhibition zone | 12 mm |
| Cc1ccc(C(C)C)cc1OCc1cn(-c2ccc(F)cc2)nn1 | Escherichia coli | microbial growth, broth dilution | ATCC25922 | – | IC50 | 1580 µg/mL (≈ 4860 µM) |
| COc1cc2ncnc(Nc3ccc(F)c(Cl)c3)c2cc1OCCCN1CCOCC1 | Staphylococcus aureus | microbial growth | NCTC8325 | – | MIC | > 30 µM |
| O=C(O)CN1C(=O)/C(=C/c2ccc(-c3ccc(N(c4ccccc4)c4ccccc4)cc3)cc2)NC1=S | Staphylococcus aureus | microbial killing, broth dilution | ATCC43300 | – | MBC | 3.9 µg/mL (≈ 7.71 µM) |
| CC(C)c1nn(-c2nc3ccc(Cl)cc3s2)c2c1C(=O)c1ccccc1-2 | Staphylococcus aureus | microbial growth, well diffusion | NCIM5021 | 250 µg/mL | inhibition zone | 11 mm |
| O=C(O)CN1C(=O)/C(=C/c2ccc(-c3ccc(N(c4ccccc4)c4ccccc4)cc3)c3ccccc23)NC1=S | Micrococcus luteus | microbial killing, broth dilution | ATCC10240 | – | MBC | > 1000 µg/mL |
| Cc1nn(-c2nc3ccc(Br)cc3s2)c2c1C(=O)c1ccccc1-2 | Staphylococcus aureus | microbial growth, well diffusion | NCIM5021 | 500 µg/mL | inhibition zone | 12 mm |
| O=C(O)CN1C(=O)/C(=C/c2ccc(-c3ccc(N(c4ccccc4)c4ccccc4)cc3)cc2)SC1=S | Staphylococcus aureus | microbial killing, broth dilution | ATCC25923 | – | MBC | 31.3 µg/mL (≈ 59.9 µM) |
| CC(C)Cc1nn(-c2nc3ccc(Br)cc3s2)c2c1C(=O)c1ccccc1-2 | Staphylococcus aureus | microbial growth, well diffusion | NCIM5021 | 1000 µg/mL | inhibition zone | 21 mm |
| Cc1ccc(C(C)C)cc1OS(=O)(=O)c1ccc([N+](=O)[O-])cc1 | Escherichia coli | microbial growth, broth dilution | ATCC25922 | – | IC50 | 176 µg/mL (≈ 525 µM) |
| Cc1nn(-c2nc3ccc(Cl)cc3s2)c2c1C(=O)c1ccccc1-2 | Staphylococcus aureus | microbial growth, well diffusion | NCIM5021 | 1000 µg/mL | inhibition zone | 11 mm |
| Cc1ccc(Nc2nccc(N(C)c3ccc4c(C)n(C)nc4c3)n2)cc1S(N)(=O)=O | Staphylococcus aureus | microbial growth | NCTC8325 | – | MIC | > 30 µM |
| O=C1NC(=S)N/C1=C\c1ccc(-c2ccc(N(c3ccccc3)c3ccccc3)cc2)c2ccccc12 | Staphylococcus aureus | microbial killing, broth dilution | ATCC6538 | – | MBC | > 1000 µg/mL |
| O=C(O)c1ccc(-n2cc(COC3=CC(=O)c4ccccc4C3=O)nn2)cc1 | Escherichia coli | microbial growth, broth dilution | ATCC25922 | – | IC50 | 22.6 µg/mL (≈ 60.1 µM) |
| Cc1ccc2nc(-n3nc(CC(C)C)c4c3-c3ccccc3C4=O)sc2c1 | Staphylococcus aureus | microbial growth, well diffusion | NCIM5021 | 1000 µg/mL | inhibition zone | 14 mm |
| O=C(O)c1ccc(-n2cc(COc3cccc4cccnc34)nn2)cc1 | Escherichia coli | microbial growth, broth dilution | ATCC25922 | – | IC50 | 108 µg/mL (≈ 313 µM) |
| CNC(=O)c1cc(Oc2ccc(NC(=O)Nc3ccc(Cl)c(C(F)(F)F)c3)c(F)c2)ccn1 | Staphylococcus aureus | microbial growth | NCTC8325 | – | MIC | 3 µM (≈ 1.45 µg/mL) |
| Cc1nn(-c2nc3ccccc3s2)c2c1C(=O)c1ccccc1-2 | Staphylococcus aureus | microbial growth, well diffusion | NCIM5021 | 500 µg/mL | inhibition zone | 11 mm |
